In publication PMC3448169 (mBio, 2012):
Entries after “also recorded” stand apart in the source; their conditions may differ. Ends that are not written are not given here. * marks the point of attachment. Biotin = O=C1N[C@H]2[C@H](CS[C@H]2CCCCC(=O)*)N1; Ahx = NCCCCCC(=O)O

T1: rabbit muscle aldolase (Oryctolagus cuniculus, UniProt P00883)
T1 sequence (P00883 1-364): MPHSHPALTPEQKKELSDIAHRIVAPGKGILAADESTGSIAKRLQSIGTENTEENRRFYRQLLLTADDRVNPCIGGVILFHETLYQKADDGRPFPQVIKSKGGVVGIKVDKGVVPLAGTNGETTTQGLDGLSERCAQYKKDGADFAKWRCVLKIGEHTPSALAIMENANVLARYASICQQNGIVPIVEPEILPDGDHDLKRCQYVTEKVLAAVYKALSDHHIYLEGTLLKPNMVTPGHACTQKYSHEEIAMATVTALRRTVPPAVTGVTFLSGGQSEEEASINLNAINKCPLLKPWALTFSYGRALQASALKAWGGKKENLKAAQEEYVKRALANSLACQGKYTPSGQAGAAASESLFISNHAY

B1: rabbit muscle aldolase (enzyme, UniProt P00883 1-364, looked up)
chain: T1 sequence (P00883 1-364)
B2: TRAP (thrombospondin-related anonymous protein) C-terminal cytoplasmic tail peptide (peptide)
peptide: {Biotin-Ahx}-ETLGEEDKDLDEPEQFRLPEENEWN
B3: RH1 C-terminal cytoplasmic tail peptide (peptide)
peptide: {Biotin-Ahx}-KQEDKEQEKQQQNDFVCDNNKMDDKSTQKYGRNQEEVMEISFDNDYI
B4: RH2b C-terminal cytoplasmic tail peptide (peptide)
peptide: {Biotin-Ahx}-NDHLSNYADKEEIIEIVFDENEEKYF
B5: RH4 C-terminal cytoplasmic tail peptide (peptide)
peptide: {Biotin-Ahx}-EDEVEDEVEDEDENENEVENENEDFNDI

Tests used:
GAPDH = experiment: SPR analysis of GAPDH binding to immobilized peptides; parameters: species or system yeast; conditions: curves did not fit the 1:1 or the two-state model, no KD determined
rabbit muscle aldolase [1] = biological target: T1, rabbit muscle aldolase; experiment: SPR analysis of aldolase binding to immobilized peptides; conditions: SPR sensorgrams, aldolase 50 to 800 nM
In short: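 CM5 chips at 25°C carried amine-coupled NeutrAvidin with captured biotinylated peptides (0.5 µg/ml). Rabbit muscle aldolase was injected in 10 mM HEPES pH 7.5/100 mM KCl/0.5 mM EDTA/1 mM MgCl₂/0.2% Tween 20, with F1-6P added in some runs. Flow was 20 µl/min, with 4 min association and 10 min dissociation, and glycine pH 2.5 regeneration. NeutrAvidin-only reference cells were subtracted. ka and kd came from global fits to a 1:1 Langmuir or a two-state model.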

yeast GAPDH = experiment: GAPDH pulldown assay with biotinylated peptides on streptavidin-agarose beads; format: binding; conditions: pulldown competition, 10 mM NADH
In short: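 Test peptides carried an N-terminal biotin–Ahx linker, were dissolved in 20 mM Tris-HCl pH 8.0 at 0.5 mg/ml, and were bound to streptavidin-agarose for 1 h at RT, then washed. After four washes, bound protein was boiled in reducing LDS buffer and run on 4–12% bis-Tris gels.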

[2] = biological target: BAEBL (EBA140) C-terminal cytoplasmic tail peptide (Plasmodium falciparum); experiment: SPR
[3] = biological target: B3; experiment: SPR
[4] = biological target: B5; experiment: SPR
rabbit muscle aldolase [5] = biological target: B1; experiment: SPR

For YMFDQQINVVNSDLYSEGIYDDTTTF [JESEBL], the “GAPDH binding by SPR (qualitative)” value (GAPDH) was “demonstrated binding”, the “binding to aldolase by SPR (qualitative)” value (rabbit muscle aldolase [1]) was “not to bind; also recorded: no binding was seen” and the “GAPDH binding on adding the cofactor NADH” value (yeast GAPDH) was “blocked”.

“yeast GAPDH (glyceraldehyde-3-phosphate dehydrogenase) (from UniProt P00359 1-332) (enzyme)” was tested, and the Kd [2] was 461 nM, the ka1 (two-state model, step 1) [2] was 10200 M^-1 S^-1 and the kd1 (two-state model, step 1) [2] was 0.016 s⁻¹. The kd2 (two-state model, step 2) [2] was 0.003 s⁻¹.

In the case of B1, the “ka1 (two-state model, step 1)” value [3] is reported as 45400 M^-1 S^-1, the “ka2 (two-state model, step 2)” value [3] is reported as 0.018 s⁻¹ and the “kd1 (two-state model, step 1)” value [3] is reported as 0.082 s⁻¹. The “kd2 (two-state model, step 2)” value [3] was 0.000647 s⁻¹, the “ka1 (two-state model, step 1)” value [4] was 16000 M^-1 S^-1 and the “ka2 (two-state model, step 2)” value [4] was 0.012 s⁻¹. For the same molecule, the “kd1 (two-state model, step 1)” value [4] was 0.034 s⁻¹ and the “kd2 (two-state model, step 2)” value [4] was 0.000269 s⁻¹.

With B2 the Kd (rabbit muscle aldolase [5]) was 106 nM.

For B3, the Kd (rabbit muscle aldolase [5]) was 61 nM.

B4 was tested, and the Kd (rabbit muscle aldolase [5]) was 214 nM, the koff (rabbit muscle aldolase [5]) was 0.000183 s⁻¹ and the kon (rabbit muscle aldolase [5]) was 856 M⁻¹ s⁻¹.

With B5 the Kd (rabbit muscle aldolase [5]) was 47 nM.
